The values below come from ChEMBL document CHEMBL2434956, “Investigating the selectivity of metalloenzyme inhibitors” (J Med Chem, 2013).

Structures are written as SMILES. Active and inactive are the calls of the source. The calls are words filed in the database; no cut-off is given here.

Assay [1] concerns the target T1, Tyrosinase (Agaricus bisporus) (UniProt O42713).
T1 sequence (whole entry): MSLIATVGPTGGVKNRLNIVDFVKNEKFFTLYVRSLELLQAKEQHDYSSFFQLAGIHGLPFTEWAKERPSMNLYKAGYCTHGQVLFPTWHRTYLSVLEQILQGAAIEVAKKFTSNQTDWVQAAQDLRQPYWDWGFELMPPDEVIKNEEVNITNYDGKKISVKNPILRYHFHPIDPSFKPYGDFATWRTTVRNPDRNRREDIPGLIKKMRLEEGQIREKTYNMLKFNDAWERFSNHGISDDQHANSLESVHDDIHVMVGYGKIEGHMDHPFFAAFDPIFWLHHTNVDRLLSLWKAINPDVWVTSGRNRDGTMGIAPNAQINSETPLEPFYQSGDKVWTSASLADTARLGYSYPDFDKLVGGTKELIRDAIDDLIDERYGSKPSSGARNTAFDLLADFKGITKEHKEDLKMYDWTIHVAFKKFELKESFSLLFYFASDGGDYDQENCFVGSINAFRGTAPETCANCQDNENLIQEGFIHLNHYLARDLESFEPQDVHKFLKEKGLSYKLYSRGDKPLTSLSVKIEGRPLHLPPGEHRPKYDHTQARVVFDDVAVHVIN
Description: Inhibition of mushroom tyrosinase assessed as L-DOPA conversion to melanin at 10 uM preincubated for 10 mins prior to substrate addition measured after 10 mins by spectrophotometric analysis. The method in brief: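 Mushroom tyrosinase (30 U) in 10 mM NaH₂PO₄ pH 6.8 with 10 µM inhibitor, 10 min at room temperature; background A475 taken, L-DOPA (0.5 mM) added, A475 read again after 10 min and background subtracted. No-inhibitor wells set as 100% activity. Triplicate assays, triplicate wells; mean ± SD.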

Assay [2] concerns the target Histone deacetylase 2 (Homo sapiens) (UniProt Q92769). To be noted: at 10 µM.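 Further: fluorescence readout of HDAC2 deacetylase activity, compound preincubated with HDAC2 5 min before substrate, signal read after 30 min.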
Assay [3] deals with T2, Macrophage metalloelastase (Homo sapiens, UniProt P39900). Description: Inhibition of human recombinant MMP-12 using Mca-Pro-Leu-Gly-Leu-Dpa-Ala-Arg-NH2.AcOH as substrate at 10 uM preincubated for 30 mins prior to substrate addition measured for 30 mins by fluorescence assay relative to control. The method in brief:
(§1)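 Human recombinant MMP-2 (1.16 U) or MMP-12 (0.007 U) in 50 mM HEPES, 10 mM CaCl₂, 0.05% Brij-35, pH 7.5, preincubated with inhibitor 30 min at 37 °C; 4 µM OmniMMP peptide then added. Fluorescence rise (ex 320/em 400 nm) over 30 min, as percent of no-inhibitor wells. Triplicate assays, triplicate wells; mean ± SD.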
Target sequence in this assay (P39900 106-470 limits assumed): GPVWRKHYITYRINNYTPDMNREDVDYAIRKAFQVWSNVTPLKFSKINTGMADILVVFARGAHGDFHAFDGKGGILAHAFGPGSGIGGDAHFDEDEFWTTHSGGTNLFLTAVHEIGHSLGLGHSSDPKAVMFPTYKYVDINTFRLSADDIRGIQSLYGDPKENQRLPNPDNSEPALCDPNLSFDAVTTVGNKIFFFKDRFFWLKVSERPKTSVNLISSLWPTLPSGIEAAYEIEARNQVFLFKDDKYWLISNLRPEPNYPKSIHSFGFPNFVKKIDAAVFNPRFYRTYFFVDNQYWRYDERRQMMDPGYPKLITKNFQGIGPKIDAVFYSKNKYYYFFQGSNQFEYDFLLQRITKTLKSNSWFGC

Assay [4] deals with T3, 72 kDa type IV collagenase (Homo sapiens, UniProt P08253). Description: Inhibition of human recombinant MMP-2 using Mca-Pro-Leu-Gly-Leu-Dpa-Ala-Arg-NH2.AcOH as substrate at 10 uM preincubated for 30 mins prior to substrate addition measured for 30 mins by fluorescence assay relative to control. The method in brief:
as §1
Target sequence in this assay (P08253 110-660 limits assumed): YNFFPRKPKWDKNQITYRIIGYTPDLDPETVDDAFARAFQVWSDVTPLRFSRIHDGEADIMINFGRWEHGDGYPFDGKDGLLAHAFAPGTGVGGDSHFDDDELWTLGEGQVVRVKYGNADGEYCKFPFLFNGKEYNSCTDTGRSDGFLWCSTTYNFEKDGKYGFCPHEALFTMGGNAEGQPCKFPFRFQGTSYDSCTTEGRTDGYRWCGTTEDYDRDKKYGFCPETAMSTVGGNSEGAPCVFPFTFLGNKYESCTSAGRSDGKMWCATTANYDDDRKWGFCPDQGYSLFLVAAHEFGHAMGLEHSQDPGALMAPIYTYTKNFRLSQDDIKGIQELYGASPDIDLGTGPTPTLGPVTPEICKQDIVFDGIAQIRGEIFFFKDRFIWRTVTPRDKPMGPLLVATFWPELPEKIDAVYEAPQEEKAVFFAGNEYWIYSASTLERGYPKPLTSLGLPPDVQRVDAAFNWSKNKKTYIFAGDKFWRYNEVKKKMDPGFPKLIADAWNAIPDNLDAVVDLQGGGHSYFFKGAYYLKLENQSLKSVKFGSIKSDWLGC

Assay [5] addresses Trypsin (Homo sapiens) (UniProt P07477+P07478+P35030). The assay is described as follows: Inhibition of TPCK-treated trypsin (unknown origin) at 10 uM preincubated for 10 mins prior to substrate addition measured for 30 mins by spectrophotometric analysis. Format: protein assay. The procedure, abridged:
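Commercial colorimetric kit run per manufacturer; TPCK-treated trypsin (100 mU) in kit buffer, inhibitor at 10 µM; enzyme and inhibitor preincubated 10 min at room temperature before substrate addition.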

For assay [6], the target named is Angiotensin-converting enzyme (Homo sapiens) (UniProt P12821). The assay is described as follows: Inhibition of human recombinant ACE/CD143 somatic form using Mca-Pro-Leu-Gly-Leu-Dpa-Ala-Arg-NH2.AcOH as substrate at 10 uM preincubated for 10 mins prior to substrate addition measured for 30 mins by spectrophotometric analysis. The method in brief: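 Human recombinant somatic ACE/CD143 (20 ng) in 50 mM MES pH 6.5 with inhibitor at 10 µM, preincubated 10 min at 37 °C; OmniMMP fluorogenic peptide (4 µM) then added. Fluorescence (ex 320/em 400 nm) read over 30 min. Data normalized to uninhibited enzyme; triplicate assays, each inhibitor in triplicate; mean ± SD.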
Chain of Angiotensin-converting enzyme (Homo sapiens) (P12821 whole entry): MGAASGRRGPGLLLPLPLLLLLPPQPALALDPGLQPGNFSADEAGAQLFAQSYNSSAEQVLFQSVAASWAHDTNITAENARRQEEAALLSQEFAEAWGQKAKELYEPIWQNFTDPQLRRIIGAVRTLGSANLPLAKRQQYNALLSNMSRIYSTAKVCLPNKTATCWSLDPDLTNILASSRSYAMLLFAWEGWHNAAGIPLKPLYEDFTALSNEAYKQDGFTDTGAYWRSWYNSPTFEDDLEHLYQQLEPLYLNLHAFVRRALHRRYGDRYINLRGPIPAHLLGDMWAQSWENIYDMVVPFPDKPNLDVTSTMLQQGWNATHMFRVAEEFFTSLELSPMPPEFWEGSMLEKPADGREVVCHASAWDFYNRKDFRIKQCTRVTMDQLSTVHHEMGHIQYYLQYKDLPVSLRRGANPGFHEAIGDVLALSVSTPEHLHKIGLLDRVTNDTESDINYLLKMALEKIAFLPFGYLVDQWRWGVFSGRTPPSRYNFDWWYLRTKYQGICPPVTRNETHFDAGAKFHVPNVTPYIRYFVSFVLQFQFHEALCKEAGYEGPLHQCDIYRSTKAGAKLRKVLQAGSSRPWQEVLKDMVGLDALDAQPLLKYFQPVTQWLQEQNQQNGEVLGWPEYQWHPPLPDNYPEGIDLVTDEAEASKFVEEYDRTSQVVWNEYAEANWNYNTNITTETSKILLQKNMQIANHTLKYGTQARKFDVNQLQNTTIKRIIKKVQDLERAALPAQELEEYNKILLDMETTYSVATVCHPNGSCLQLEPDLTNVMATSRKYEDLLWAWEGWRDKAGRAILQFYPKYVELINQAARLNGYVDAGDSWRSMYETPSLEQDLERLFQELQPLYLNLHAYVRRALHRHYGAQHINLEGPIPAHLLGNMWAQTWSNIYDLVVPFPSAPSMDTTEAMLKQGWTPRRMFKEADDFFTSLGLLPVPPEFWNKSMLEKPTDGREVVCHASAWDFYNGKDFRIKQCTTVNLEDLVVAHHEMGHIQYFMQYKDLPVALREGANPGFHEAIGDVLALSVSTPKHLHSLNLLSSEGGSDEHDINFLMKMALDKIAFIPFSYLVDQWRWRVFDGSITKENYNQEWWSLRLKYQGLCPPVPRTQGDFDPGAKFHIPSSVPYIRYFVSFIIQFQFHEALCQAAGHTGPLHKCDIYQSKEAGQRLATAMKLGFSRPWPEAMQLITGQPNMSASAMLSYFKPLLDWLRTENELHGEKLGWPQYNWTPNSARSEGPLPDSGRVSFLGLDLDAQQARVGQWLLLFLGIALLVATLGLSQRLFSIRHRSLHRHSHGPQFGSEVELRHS

For assay [7], the species on record is Homo sapiens. The assay is described as follows: Binding affinity to ferritin (unknown origin) assessed as removal of ferric ion at 1 mM measured for 1 hr by UV-vis spectrophotometric analysis.
Assay [8] can be described thus: Inhibition of MMP (unknown origin). Details: species or system Homo sapiens.
The target of assay [9] is T2, Macrophage metalloelastase. The assay is described as follows: Inhibition of human recombinant MMP-12 using Mca-Pro-Leu-Gly-Leu-Dpa-Ala-Arg-NH2.AcOH as substrate preincubated for 30 mins prior to substrate addition measured for 30 mins by fluorescence assay. The method in brief:
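Human recombinant MMP-12 (0.007 U) was preincubated with inhibitor at 37 °C for 30 min in 50 mM HEPES, 10 mM CaCl₂, 0.05% Brij-35, pH 7.5. OmniMMP substrate was then added, and fluorescence (ex 320/em 400 nm) was followed for 30 min. Activity is the fluorescence increase relative to no-inhibitor wells (set to 100%). Triplicate assays, each with triplicate inhibitor wells; mean ± SD.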
Target sequence in this assay (P39900 whole entry): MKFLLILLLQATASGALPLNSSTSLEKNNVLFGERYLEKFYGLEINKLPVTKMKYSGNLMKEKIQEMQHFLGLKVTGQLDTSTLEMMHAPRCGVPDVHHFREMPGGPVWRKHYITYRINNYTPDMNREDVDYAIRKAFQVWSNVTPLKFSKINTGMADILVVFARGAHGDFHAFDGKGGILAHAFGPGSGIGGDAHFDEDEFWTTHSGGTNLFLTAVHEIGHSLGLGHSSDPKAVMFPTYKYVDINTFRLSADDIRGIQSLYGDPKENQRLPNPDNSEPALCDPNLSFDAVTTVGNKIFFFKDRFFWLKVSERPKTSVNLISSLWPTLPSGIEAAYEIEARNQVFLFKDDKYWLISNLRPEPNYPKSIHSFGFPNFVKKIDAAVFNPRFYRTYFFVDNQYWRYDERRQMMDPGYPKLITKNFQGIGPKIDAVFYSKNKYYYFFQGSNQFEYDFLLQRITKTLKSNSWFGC

The target of assay [10] is T3, 72 kDa type IV collagenase. Description: Inhibition of human recombinant MMP-2 using Mca-Pro-Leu-Gly-Leu-Dpa-Ala-Arg-NH2.AcOH as substrate preincubated for 30 mins prior to substrate addition measured for 30 mins by fluorescence assay. The procedure, abridged:
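Human recombinant MMP-2 (1.16 U) in 50 mM HEPES, 10 mM CaCl₂, 0.05% Brij-35, pH 7.5, is preincubated with inhibitor at 37 °C for 30 min. 4 µM OmniMMP substrate then starts the reaction. Fluorescence (ex 320/em 400 nm) is followed for 30 min. Activity is the fluorescence increase relative to no-inhibitor wells, as a percentage. Three assays, each in triplicate; mean ± SD.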
Target sequence in this assay (P08253 whole entry): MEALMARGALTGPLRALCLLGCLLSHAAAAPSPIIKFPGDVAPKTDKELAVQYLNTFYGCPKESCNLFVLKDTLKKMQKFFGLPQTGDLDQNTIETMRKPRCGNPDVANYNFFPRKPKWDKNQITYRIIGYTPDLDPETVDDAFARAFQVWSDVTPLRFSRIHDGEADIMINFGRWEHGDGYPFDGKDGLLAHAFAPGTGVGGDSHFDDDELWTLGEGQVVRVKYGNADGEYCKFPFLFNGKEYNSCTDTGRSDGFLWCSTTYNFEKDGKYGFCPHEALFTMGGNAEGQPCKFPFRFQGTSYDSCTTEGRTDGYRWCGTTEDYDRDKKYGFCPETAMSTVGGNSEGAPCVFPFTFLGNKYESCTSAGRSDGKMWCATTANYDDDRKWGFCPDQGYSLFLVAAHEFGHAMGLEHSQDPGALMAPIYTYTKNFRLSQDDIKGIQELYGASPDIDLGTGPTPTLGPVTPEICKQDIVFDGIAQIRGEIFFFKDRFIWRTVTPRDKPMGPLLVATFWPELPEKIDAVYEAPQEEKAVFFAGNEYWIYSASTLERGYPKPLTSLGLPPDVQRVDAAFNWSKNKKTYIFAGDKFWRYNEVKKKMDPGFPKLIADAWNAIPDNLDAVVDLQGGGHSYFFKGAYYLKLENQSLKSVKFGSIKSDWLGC

For assay [11], the target named is Matrix metalloproteinase-9 (Homo sapiens, UniProt P14780). Description: Inhibition of MMP-9 (unknown origin).
Chain of Matrix metalloproteinase-9 (P14780 whole entry): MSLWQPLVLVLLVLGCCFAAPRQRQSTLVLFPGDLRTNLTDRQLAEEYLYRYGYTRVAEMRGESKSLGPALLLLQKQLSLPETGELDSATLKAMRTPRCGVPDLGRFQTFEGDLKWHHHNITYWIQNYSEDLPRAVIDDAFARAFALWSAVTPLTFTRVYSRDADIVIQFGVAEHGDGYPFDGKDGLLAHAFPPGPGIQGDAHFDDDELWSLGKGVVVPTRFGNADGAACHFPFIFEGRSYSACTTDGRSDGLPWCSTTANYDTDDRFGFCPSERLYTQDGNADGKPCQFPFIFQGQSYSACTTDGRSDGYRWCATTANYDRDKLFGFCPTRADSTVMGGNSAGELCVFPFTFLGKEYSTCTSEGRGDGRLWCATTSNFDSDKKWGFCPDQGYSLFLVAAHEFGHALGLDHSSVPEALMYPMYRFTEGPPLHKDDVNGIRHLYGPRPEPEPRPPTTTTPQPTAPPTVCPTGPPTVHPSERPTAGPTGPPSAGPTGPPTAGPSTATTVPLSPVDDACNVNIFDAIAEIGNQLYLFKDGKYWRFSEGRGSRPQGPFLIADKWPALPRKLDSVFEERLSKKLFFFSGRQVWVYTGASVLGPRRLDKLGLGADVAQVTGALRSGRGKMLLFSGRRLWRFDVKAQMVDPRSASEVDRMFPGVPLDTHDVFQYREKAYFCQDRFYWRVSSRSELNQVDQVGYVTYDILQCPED

Chain of Histone deacetylase 2 (Homo sapiens) (Q92769 whole entry): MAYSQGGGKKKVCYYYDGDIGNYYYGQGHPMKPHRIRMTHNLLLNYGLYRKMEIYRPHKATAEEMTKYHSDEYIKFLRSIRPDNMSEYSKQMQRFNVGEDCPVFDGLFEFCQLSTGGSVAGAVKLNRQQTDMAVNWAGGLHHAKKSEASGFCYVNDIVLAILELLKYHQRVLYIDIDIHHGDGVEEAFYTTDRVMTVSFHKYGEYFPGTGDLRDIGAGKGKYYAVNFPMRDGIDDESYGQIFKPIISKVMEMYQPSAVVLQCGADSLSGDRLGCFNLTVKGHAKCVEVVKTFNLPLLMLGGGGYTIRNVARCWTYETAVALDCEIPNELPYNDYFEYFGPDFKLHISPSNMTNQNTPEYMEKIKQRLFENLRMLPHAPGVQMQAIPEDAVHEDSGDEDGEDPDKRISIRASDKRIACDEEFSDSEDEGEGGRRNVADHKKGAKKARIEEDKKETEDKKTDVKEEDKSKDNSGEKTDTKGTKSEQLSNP

The inhibition is the share of the control response that was lost under treatment. As to `C[C@H](CS)C(=O)N1CCC[C@H]1C(=O)O`, the inhibition entry in [1], in [2] and in [5] was “inactive” each time. Moreover, the inhibition result in assay [3] was “Active”. The inhibition in assay [4] is below 10%.
`CC(=O)Nc1nnc(S(N)(=O)=O)s1`: the inhibition entry in [1], in assay [2] and in assay [5] was “inactive” throughout. The inhibition result in [3] and in [4] was “Active” throughout.
`O=C(CCCCCCC(=O)Nc1ccccc1)NO`: the inhibition result in assay [1] and in assay [5] was “inactive” in each case. Also, the inhibition result in [6] was “Active”. Moreover, the inhibition in assay [3] and in assay [4] was below 25% in each case.
`CC(c1cc2ccccc2s1)N(O)C(N)=O` (centres undefined): the inhibition entry in [1], in assay [2] and in [5] was “inactive” in each case. The inhibition result in assay [3] and in assay [4] was “Active” in each case.
As to `Cc1nc(C(=O)NCc2ccc(F)cc2)c(O)c(=O)[nH]1`, the inhibition result in assay [1], in assay [2] and in assay [5] was “inactive” each time. Moreover, the inhibition result in assay [3] is “Active”. In addition, the inhibition in assay [4] turned out to be 50%.
For `CC(/C=C/C(=O)NO)=C\[C@@H](C)C(=O)c1ccc(N(C)C)cc1`, the inhibition result in [2] was “Active”.
Turning to `CC(=O)N(O)CCCCCNC(=O)CCC(=O)N(O)CCCCCNC(=O)CCC(=O)N(O)CCCCCN`, the inhibition entry in assay [1], in [2] and in assay [5] was “inactive” in each case. Also, the inhibition result in assay [3] and in assay [4] was “Active” in each case. Besides, the result in assay [7] was Active.
Consider `O=C(/C=C/c1ccc(Cl)cc1Cl)NO`, for which the inhibition result in assay [1] and in assay [5] was “inactive” throughout. Moreover, the inhibition entry in assay [2] is “Active”. The inhibition in assay [3] and in [4] was below 25% in each case.
What is called IC50 is the point on the concentration scale where inhibition reaches its midpoint. Turning to `COc1ccc(S(=O)(=O)N(Cc2cccnc2)[C@@H](C(=O)NO)C(C)C)cc1` [CGS-27023A], the inhibition entry in assay [1], in assay [2] and in assay [5] was “inactive” each time. The compound also registered an IC50 in [8] of 8 nM. The inhibition entry in assay [6] was “Active”. The inhibition in assay [3] and in assay [4] was 95% each time.
As to `O=C(NCc1ccc(-c2ccccc2)cc1)c1cccc(=O)n1O`, the inhibition entry in assay [1], in [2] and in assay [5] was “inactive” in each case. For the same compound, the IC50 in [9] worked out at 18 nM. In assay [6], the inhibition result is “Active”. In addition, the inhibition in [3] worked out at 100%; in assay [4] it was 80%.
As for `O=C(O)[C@H](Cc1ccccc1)NS(=O)(=O)c1ccc(-c2ccccc2)cc1`, the IC50 in assay [10] is 240 nM; in assay [11], 310 nM. Besides, the inhibition result in assay [1], in [2], in assay [6] and in assay [5] was “inactive” each time. Also, the inhibition result in [3] and in [4] was “Active” throughout.
